Data: ChEMBL document CHEMBL2375259, “Arylpiperazines as fatty acid transport protein 1 (FATP1) inhibitors with improved potency and pharmacokinetic properties” (Bioorg Med Chem Lett, 2013)
Converted amounts (≈) assume the structure as drawn. The source made the active and inactive calls. The calls are words filed in the database; no cut-off is given here.

How the values were obtained:
[1] = 1-Octanol-phosphate buffered saline distribution coefficient, log D of the compound at pH 7.4; format: physicochemical
Outline: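 logD measured by partitioning between 1-octanol and phosphate-buffered saline, pH 7.4.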

[2] = molecular target: Long-chain fatty acid transport protein 1 (Mus musculus, UniProt Q60714); experiment: Inhibition of mouse FLAG-tagged FATP1-mediated [1-14C] oleic acid conversion to [1-14C] oleoyl-CoA after 20 mins by scintillation counting analysis
Outline: (§1)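 Purified FLAG-tagged human or mouse FATP1 run in a cell-free acyl-CoA synthetase assay. Protein incubated with 10 µM [1-14C]oleic acid, 0.5 mM ATP, 0.5 mM CoA, 5 mM MgCl2, 30 mM NaCl, 0.05% Triton X-100 and 2 mM DTT in 100 mM Tris-HCl pH 7.4 for 20 min at 37 °C. Free oleate removed by heptane washes. Aqueous-phase radioactivity counted by scintillation. FLAG-luciferase background subtracted. IC50 is the mean of n ≥ 2.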

[3] = Metabolic stability in mouse liver microsomes assessed as compound remaining after 0.5 hr; format: ADME, Microsome; settings: read-out: Stability
Outline: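 Test compound incubated 0.5 h with mouse liver microsomes. Result given as percent of parent remaining.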

[4] = molecular target: Long-chain fatty acid transport protein 1 (Homo sapiens, UniProt Q6PCB7); experiment: Inhibition of human FLAG-tagged FATP1-mediated [1-14C] oleic acid conversion to [1-14C] oleoyl-CoA after 20 mins by scintillation counting analysis; outline: as §1
Mus musculus [5] = experiment: In vivo inhibition of FATP1 in high-fat diet fed mouse assessed as decrease in triglyceride content in soleus muscle at 1 to 100 mg/kg, po after 3 weeks
[6] = Fraction unbound in mouse plasma at 10 mg/kg, po; format: ADME, organism-based; design: dose 10 mg/kg, route oral
Outline: (§2)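 Unbound fraction (%) measured in mouse plasma.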

Mus musculus [7] = experiment: In vivo inhibition of FATP1 in high-fat diet fed mouse assessed as decrease in triglyceride content in white gastrocnemius muscle at 1 to 100 mg/kg, po after 3 weeks
[8] = Ratio of drug uptake in soleus muscle to plasma in mouse at 10 mg/kg, po after 1 week of repeated compound administration; format: ADME, organism-based; design: dose 10 mg/kg, route oral
Outline: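 Mice received repeated oral dosing at 10 mg/kg for 1 week. Soleus and plasma concentrations measured 3 h after dosing. Kp taken as the soleus-to-plasma ratio.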

[9] = AUC in mouse at 10 mg/kg, po; format: ADME, organism-based; design: dose 10 mg/kg, route oral; settings: plasma
Outline: (§3)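 Single 10 mg/kg oral dose to mice in DMA/PG/(20% HPβCD in saline) 10/10/80. Values are the mean of three mice.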

Mus musculus [10] = experiment: In vivo inhibition of FATP1 in high-fat diet fed mouse assessed as decrease in triglyceride content in liver at 1 to 100 mg/kg, po after 3 weeks
[11] = Clearance in mouse at 1 mg/kg, iv; format: ADME, organism-based; design: dose 1 mg/kg, route intravenous; settings: in vivo
Outline: (§4)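 Single 1 mg/kg intravenous dose to mice in DMA/PG/(20% HPβCD in saline) 10/10/80. Values are the mean of two mice.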

[12] = Solubility in Japanese Pharmacopoeia first fluid; format: physicochemical; settings: pH 1.2
[13] = Cmax in mouse at 10 mg/kg, po; format: ADME, organism-based; design: dose 10 mg/kg, route oral; settings: in vivo; outline: as §3
[14] = Oral bioavailability in mouse at 10 mg/kg; format: ADME, organism-based; settings: in vivo
[15] = Tmax in mouse at 10 mg/kg, po; format: ADME, organism-based; design: dose 10 mg/kg, route oral; settings: in vivo; outline: as §3
Mus musculus [16] = experiment: Free Cmax in mouse at 10 mg/kg, po; format: ADME, organism-based; design: dose 10 mg/kg, route oral; settings: in vivo
Outline: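 Free Cmax calculated as plasma unbound fraction (%) multiplied against the […], from mice given 10 mg/kg orally in DMA/PG/(20% HPβCD/saline) 10/10/80, n = 3.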

[17] = Solubility in Japanese Pharmacopoeia second fluid; format: physicochemical; settings: pH 6.8
[18] = Volume of distribution in mouse at 1 mg/kg, iv; format: ADME, organism-based; design: dose 1 mg/kg, route intravenous; settings: in vivo; outline: as §4
Mus musculus [19] = experiment: In vivo inhibition of FATP1 in high-fat diet fed mouse assessed as decrease in triglyceride content in soleus muscle at 3 to 30 mg/kg, po after 4 weeks; format: functional, organism-based
Outline: (§5)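 Mice kept on a high-fat diet for 4 weeks and given the compound orally at 3/10/30, 10/30/100 or 1/10/100 mg/kg. The 1–100 mg/kg series was run for 3 weeks. Triglyceride content measured in liver, white gastrocnemius and soleus, compared against HFD vehicle controls, P < 0.05.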

Mus musculus [20] = experiment: In vivo inhibition of FATP1 in high-fat diet fed mouse assessed as decrease in triglyceride content in white gastrocnemius muscle at 3 to 30 mg/kg, po after 4 weeks; format: functional, organism-based; outline: as §5
Mus musculus [21] = experiment: In vivo inhibition of FATP1 in high-fat diet fed mouse assessed as decrease in triglyceride content in liver at 3 to 30 mg/kg, po after 4 weeks; format: functional, organism-based; outline: as §5
Mus musculus [22] = experiment: In vivo inhibition of FATP1 in high-fat diet fed mouse assessed as decrease in triglyceride content in liver at 10 to 100 mg/kg, po after 4 weeks; format: functional, organism-based; outline: as §5
[23] = Plasma protein binding in mouse at 10 mg/kg, po; format: ADME, organism-based; design: dose 10 mg/kg, route oral; settings: read-out: PPB (converted); outline: as §2
Mus musculus [24] = experiment: In vivo inhibition of FATP1 in high-fat diet fed mouse assessed as decrease in triglyceride content in white gastrocnemius muscle at 10 to 100 mg/kg, po after 4 weeks; format: functional, organism-based; outline: as §5
[25] = Clearance in mouse at 5 mg/kg, iv; format: ADME, organism-based; design: dose 5 mg/kg, route intravenous; settings: in vivo
[26] = Volume of distribution in mouse at 5 mg/kg, iv; format: ADME, organism-based; design: dose 5 mg/kg, route intravenous; settings: in vivo
Mus musculus [27] = experiment: In vivo inhibition of FATP1 in high-fat diet fed mouse assessed as decrease in triglyceride content in soleus muscle at 10 to 100 mg/kg, po after 4 weeks; format: functional, organism-based; outline: as §5

Sequence of Long-chain fatty acid transport protein 1 (Homo sapiens, UniProt Q6PCB7) (Q6PCB7 whole entry): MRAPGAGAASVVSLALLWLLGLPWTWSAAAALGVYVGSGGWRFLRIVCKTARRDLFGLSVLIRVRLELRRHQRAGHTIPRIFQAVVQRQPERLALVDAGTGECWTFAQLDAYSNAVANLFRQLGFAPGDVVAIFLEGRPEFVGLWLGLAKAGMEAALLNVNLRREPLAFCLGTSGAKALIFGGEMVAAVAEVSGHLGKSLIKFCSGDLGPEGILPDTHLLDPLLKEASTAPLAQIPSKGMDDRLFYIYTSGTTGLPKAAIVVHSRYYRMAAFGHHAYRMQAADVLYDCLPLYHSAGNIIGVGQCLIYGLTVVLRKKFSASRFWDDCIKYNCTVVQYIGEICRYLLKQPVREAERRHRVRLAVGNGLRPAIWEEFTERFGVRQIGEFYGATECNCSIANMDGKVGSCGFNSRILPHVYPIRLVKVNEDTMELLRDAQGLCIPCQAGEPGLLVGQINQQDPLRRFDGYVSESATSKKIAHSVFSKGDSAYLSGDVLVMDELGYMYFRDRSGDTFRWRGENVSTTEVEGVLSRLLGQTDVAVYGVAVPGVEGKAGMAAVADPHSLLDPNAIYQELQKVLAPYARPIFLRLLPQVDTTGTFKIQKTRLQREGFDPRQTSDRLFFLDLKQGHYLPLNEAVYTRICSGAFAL
Sequence of Long-chain fatty acid transport protein 1 (Mus musculus, UniProt Q60714) (Q60714 whole entry): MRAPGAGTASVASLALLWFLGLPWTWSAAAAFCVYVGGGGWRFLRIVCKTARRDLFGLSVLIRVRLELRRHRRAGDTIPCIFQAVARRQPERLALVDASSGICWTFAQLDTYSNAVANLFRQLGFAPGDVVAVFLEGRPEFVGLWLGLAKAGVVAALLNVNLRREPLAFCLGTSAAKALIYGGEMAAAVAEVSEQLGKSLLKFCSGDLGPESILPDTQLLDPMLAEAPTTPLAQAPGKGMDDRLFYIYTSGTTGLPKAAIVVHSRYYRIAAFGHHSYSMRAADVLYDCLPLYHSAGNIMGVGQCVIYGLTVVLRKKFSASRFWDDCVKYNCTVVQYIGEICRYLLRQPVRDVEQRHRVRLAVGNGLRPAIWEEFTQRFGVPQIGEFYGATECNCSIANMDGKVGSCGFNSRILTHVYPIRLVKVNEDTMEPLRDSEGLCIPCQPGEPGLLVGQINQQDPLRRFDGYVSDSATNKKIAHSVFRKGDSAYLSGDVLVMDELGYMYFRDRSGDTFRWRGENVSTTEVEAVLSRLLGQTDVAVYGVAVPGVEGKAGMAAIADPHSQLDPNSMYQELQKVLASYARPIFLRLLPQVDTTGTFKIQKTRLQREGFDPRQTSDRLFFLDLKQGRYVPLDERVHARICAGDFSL

Compound	logD [1]	IC50 [2] [nM]	remaining at 0.5 h [3] [%]	IC50 [4] [nM]	also measured
O=C(CN1CCN(c2ccc(F)cn2)CC1)c1cnc2n1CCCC2	2.1	160	86	100	
O=C(CN1CCN(c2ncccn2)CC1)Nc1nc2c(s1)CCCC2	3.7	> 10000		> 1000	
Cc1nc(NC(=O)CN2CCN(c3ccc(F)cc3)CC2)sc1C	3.7	1700	56	430	
O=C(CN1CCN(c2ccc(F)cn2)CC1)c1cnc2ccccn12	2.5	290	98	130	
O=C(CN1CCN(c2ccccc2)CC1)Nc1nc2c(s1)CCCC2	4.3	9000		280	
O=C(CN1CCN(C2CCCCC2)CC1)Nc1nc2c(s1)CCCC2	3	> 10000		> 1000	
O=C(CN1CCN(c2nccs2)CC1)Nc1nc2c(s1)CCCC2	3.8	7900		520	
CCN(C(=O)CN1CCN(c2ccc(F)cn2)CC1)c1nc2c(s1)CCCC2		> 10000		780	
O=C(CN1CCN(c2ccc(F)cn2)CC1)c1cnn2ccccc12	2.5	1100	84	330	
O=C(CN1CCN(c2ccc(F)cc2)CC1)Nc1nc2c(s1)CCC2	4	> 10000		490	
Cc1nc2ccccn2c1C(=O)CN1CCN(c2ccccc2)CC1				3000	
O=C(CN1CCN(c2ccccn2)CC1)Nc1nc2c(s1)CCCC2	3.9	4900		200	
O=C(CN1CCN(c2ccc(F)cc2)CC1)Nc1nc2ccccc2s1	4.4	> 10000		490	
O=C(CN1CCN(c2cccnc2)CC1)Nc1nc2c(s1)CCCC2	3.3	> 10000		> 1000	
O=C(CN1CCN(c2ccc(F)cc2)CC1)Nc1nccs1	2.8	> 10000		> 1000	
O=C(CN1CCN(c2ccc(F)cn2)CC1)Nc1nc2c(s1)CCCC2	4.1	600	63	46	inhibition (Mus musculus [5]): inactive; fraction unbound [6]: 0.0015; inhibition (Mus musculus [7]): inactive; Kp at 168 h [8]: 0.03; AUC [9]: 36000 ng·h/mL; inhibition (Mus musculus [10]): inactive; clearance [11]: 5 mL/min/kg; solubility [12]: 700 µg/mL (≈ 1860 µM); Cmax [13]: 5500 ng/mL; bioavailability [14]: 100%; Tmax [15]: 19.8 min; fCmax (Mus musculus [16]): 0.0083 µg/mL; solubility [17]: 2.4 µg/mL (≈ 6.39 µM); Vd [18]: 0.57 L/kg
O=C(CN1CCN(c2ccc(F)cn2)CC1)c1ncc2ccccn12		> 10000		> 1000	
CC1CCc2sc(NC(=O)CN3CCN(c4ccc(F)cc4)CC3)nc2C1 (stereo unspecified)	5.1	5100	30	26	inhibition (Mus musculus [22]): inactive; fraction unbound [6]: 0.0043; Kp at 168 h [8]: 0.33; fraction unbound [23]: 0.0043; inhibition (Mus musculus [24]): inactive; clearance [25]: 46 mL/min/kg; AUC [9]: 2300 ng·h/mL; solubility [12]: 540 µg/mL (≈ 1390 µM); Vd [26]: 1.5 L/kg; inhibition (Mus musculus [27]): inactive; Cmax [13]: 1800 ng/mL; bioavailability [14]: 62%; Tmax [15]: 15 min; fCmax (Mus musculus [16]): 0.0077 µg/mL; solubility [17]: 0.7 µg/mL (≈ 1.8 µM)
Cc1ccc(N2CCN(CC(=O)Nc3nc4c(s3)CCCC4)CC2)cc1	4.8	> 10000		250	
O=C(CN1CCN(c2ccncc2)CC1)Nc1nc2c(s1)CCCC2	2	> 10000		> 1000	

More lines, main results first:

logD [1]	IC50 [2] [nM]	remaining at 0.5 h [3] [%]	IC50 [4] [nM]	Compound	also measured
2.5	400	55	190	Cc1nc2n(c1C(=O)CN1CCN(c3ccc(F)cn3)CC1)CCCC2	
	> 10000		> 1000	O=C(CN1CCN(c2ccc(F)cn2)CC1)c1c[nH]c2ccccc12	
2.8	> 10000		> 1000	O=C(CN1CCN(c2ccc(F)cn2)CC1)c1n[nH]c2ccccc12	
3	5400	53	180	O=C(CN1CCN(c2ccc(F)cc2)CC1)Nc1nc2c(o1)CCCC2	
2.7	1700	63	100	O=C(CN1CCN(c2ccc(F)cn2)CC1)Nc1nc2c(o1)CCCC2	
	> 10000		> 1000	O=C(CN1CCN(c2cccc(F)c2)CC1)Nc1nc2c(s1)CCCC2	
3.9	1900	76	470	O=C(CN1CCN(c2ccc(F)cn2)CC1)c1coc2ccccc12	
5	2000		120	O=C(CN1CCN(c2ccc(F)cc2)CC1)Nc1nc2c(s1)CCCCC2	
3.9	620	65	41	CN(C(=O)CN1CCN(c2ccc(F)cn2)CC1)c1nc2c(s1)CCCC2	
2.8	390	52	430	Cc1nc2ccccn2c1C(=O)CN1CCN(c2ccc(F)cn2)CC1	inhibition (Mus musculus [19]): inactive; inhibition (Mus musculus [20]): inactive; fraction unbound [6]: 0.275; Kp at 168 h [8]: 1.1; AUC [9]: 5500 ng·h/mL; inhibition (Mus musculus [21]): inactive; clearance [11]: 6.4 mL/min/kg; solubility [12]: > 700 µg/mL; Cmax [13]: 2200 ng/mL; bioavailability [14]: 21%; Tmax [15]: 19.8 min; fCmax (Mus musculus [16]): 0.61 µg/mL; solubility [17]: 350 µg/mL (≈ 990 µM); Vd [18]: 0.2 L/kg
4.5	4000	42	77	O=C(CN1CCN(c2ccc(F)cc2)CC1)Nc1nc2c(s1)CCCC2	
2.1	> 10000		> 1000	O=C(CN1CCN(C(=O)c2ccccc2)CC1)Nc1nc2c(s1)CCCC2	
